Test results from ChEMBL document CHEMBL4020721 (Eur J Med Chem, 2017).

Tests used:
[1] = target: T1, CYP2C19 (Homo sapiens, UniProt P33261); test: (§1) Reversible inhibition of CYP2C19 in human liver microsomes at 10 uM after 20 mins in presence of NADPH by LC-MS/MS analysis; format: ADME; conditions: liver microsomes
[2] = Volume of distribution at steady state in Sprague-Dawley rat plasma at 1 mg/kg, iv by UPLC-MS/MS analysis; format: ADME, organism-based; conditions: read-out: Vdss
In short: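 Male Sprague-Dawley rats (180-220 g), fasted overnight with water available, dosed iv (n=2). Blood on heparin collected from 0 to 1440 min. Plasma obtained by centrifugation and stored at -20°C. Proteins precipitated with acetonitrile containing internal standard, then UPLC-MS/MS. Vss taken from the iv data.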

[3] = Clearance in Sprague-Dawley rat plasma at 1 mg/kg, iv by UPLC-MS/MS analysis; format: ADME, organism-based
In short: (§2)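 Male Sprague-Dawley rats (180-220 g) were fasted overnight with free access to water. Dosing was intravenous (n=2) or oral at 6 mg/kg (n=3). Heparinized blood was drawn from 0 to 1440 min. Plasma was frozen at -20°C, then precipitated with acetonitrile containing internal standard, centrifuged and analysed by UPLC-MS/MS.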

[4] = target: T2, CYP2C9 (Homo sapiens, UniProt P11712); test: (§3) Time dependent irreversible inhibition of CYP2C9 in human liver microsomes at 10 uM preincubated with compound followed by NADPH addition by LC-MS/MS analysis; format: ADME; conditions: liver microsomes
T2 sequence (P11712 whole entry): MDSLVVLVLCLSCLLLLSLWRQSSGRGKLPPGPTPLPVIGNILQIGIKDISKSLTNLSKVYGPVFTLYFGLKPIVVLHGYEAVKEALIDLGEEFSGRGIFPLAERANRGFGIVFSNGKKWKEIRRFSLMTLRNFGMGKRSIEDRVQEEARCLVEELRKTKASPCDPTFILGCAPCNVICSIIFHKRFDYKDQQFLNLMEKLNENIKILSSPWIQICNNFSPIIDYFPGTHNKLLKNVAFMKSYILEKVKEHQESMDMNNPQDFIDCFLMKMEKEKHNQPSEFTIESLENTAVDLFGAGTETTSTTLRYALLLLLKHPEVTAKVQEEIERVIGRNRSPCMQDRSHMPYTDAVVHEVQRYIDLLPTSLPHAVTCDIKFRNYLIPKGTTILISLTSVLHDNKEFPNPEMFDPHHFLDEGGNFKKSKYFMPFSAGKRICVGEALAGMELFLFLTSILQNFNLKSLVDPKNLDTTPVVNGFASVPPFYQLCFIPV
In short: (§4)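 HLM (0.2 mg/ml) with 10 µM compound were preincubated 0, 5, 10 or 20 min at 37°C with 1 mM NADPH or PBS. Substrate cocktail (halved concentrations) plus NADPH was then added for 10 min. Metabolites were measured by LC-MS/MS. Kobs is the slope of relative activity versus preincubation time.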

[5] = tested on: NCI-H1993; test: Growth inhibition of human NCI-H1993 cells after 72 hrs by CCK-8 assay; format: functional, cell-based; conditions: Homo sapiens, NCI-H1993, 72 h
[6] = tested on: SNU-5; test: Growth inhibition of human SNU5 cells after 72 hrs by CCK-8 assay; format: functional, cell-based; conditions: Homo sapiens, SNU-5, 72 h
[7] = Intrinsic clearance in human liver microsomes assessed per mg protein at 1 uM preincubated for 5 mins followed by NADPH addition measured after 5 to 30 mins by LC-MS/MS analysis; format: ADME, microsome; conditions: read-out: CLH
In short: (§5)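 Microsomes (0.5 mg/ml) with 1 µM compound were preincubated 5 min at 37°C in 100 mM phosphate buffer pH 7.4, then started with 1 mM NADPH. Samples were taken at 0, 5, 10 and 30 min, quenched with acetonitrile/tinidazole and run by LC-MS/MS. CLint = k / microsomal protein concentration. Midazolam was the positive control.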

[8] = Intrinsic clearance in rat liver microsomes assessed per mg protein at 1 uM preincubated for 5 mins followed by NADPH addition measured after 5 to 30 mins by LC-MS/MS analysis; format: ADME, microsome; conditions: read-out: CLH; in short: as §5
[9] = (§6) Drug recovery in human liver microsomes at 1 uM measured after 30 mins by LC-MS/MS analysis; format: ADME, microsome; conditions: liver microsomes, read-out: Drug recovery
In short: (§7)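 Liver microsomes (0.5 mg/ml) were incubated with 1 µM compound at 37°C in 100 mM phosphate buffer pH 7.4 without NADPH for 30 min. Reactions were quenched with acetonitrile/tinidazole internal standard and analysed by LC-MS/MS. Recovery (%) was taken from the compound/internal standard peak area ratio.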

[10] = (§8) Drug recovery in rat liver microsomes at 1 uM measured after 30 mins by LC-MS/MS analysis; format: ADME, microsome; conditions: liver microsomes, read-out: Drug recovery
[11] = target: T2, CYP2C9; test: (§9) Reversible inhibition of CYP2C9 in human liver microsomes at 10 uM after 20 mins by in presence of NADPH LC-MS/MS analysis; format: ADME; conditions: liver microsomes
[12] = target: T3, CYP3A4 (Homo sapiens, UniProt P08684); test: (§10) Reversible inhibition of CYP3A4 in human liver microsomes at 10 uM after 20 mins in presence of NADPH by LC-MS/MS analysis; format: ADME; conditions: liver microsomes
T3 sequence (P08684 whole entry): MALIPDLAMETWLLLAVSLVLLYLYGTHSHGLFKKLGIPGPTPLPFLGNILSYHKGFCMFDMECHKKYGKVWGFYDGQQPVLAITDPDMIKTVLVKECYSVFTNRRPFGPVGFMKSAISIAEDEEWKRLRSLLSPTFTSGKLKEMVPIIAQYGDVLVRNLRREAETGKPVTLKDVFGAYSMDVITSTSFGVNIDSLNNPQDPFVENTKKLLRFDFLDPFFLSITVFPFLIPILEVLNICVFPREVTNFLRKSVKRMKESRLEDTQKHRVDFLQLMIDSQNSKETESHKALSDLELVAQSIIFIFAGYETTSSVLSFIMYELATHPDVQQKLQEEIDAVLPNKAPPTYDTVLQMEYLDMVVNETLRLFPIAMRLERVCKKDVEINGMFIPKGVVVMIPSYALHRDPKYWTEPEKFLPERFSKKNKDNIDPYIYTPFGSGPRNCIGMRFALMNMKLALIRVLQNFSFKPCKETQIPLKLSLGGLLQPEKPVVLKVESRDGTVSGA

[13] = target: T4, CYP2D6 (Homo sapiens, UniProt P10635); test: (§11) Reversible inhibition of CYP2D6 in human liver microsomes at 10 uM after 20 mins in presence of NADPH by LC-MS/MS analysis; format: ADME; conditions: liver microsomes
T4 sequence (P10635 whole entry): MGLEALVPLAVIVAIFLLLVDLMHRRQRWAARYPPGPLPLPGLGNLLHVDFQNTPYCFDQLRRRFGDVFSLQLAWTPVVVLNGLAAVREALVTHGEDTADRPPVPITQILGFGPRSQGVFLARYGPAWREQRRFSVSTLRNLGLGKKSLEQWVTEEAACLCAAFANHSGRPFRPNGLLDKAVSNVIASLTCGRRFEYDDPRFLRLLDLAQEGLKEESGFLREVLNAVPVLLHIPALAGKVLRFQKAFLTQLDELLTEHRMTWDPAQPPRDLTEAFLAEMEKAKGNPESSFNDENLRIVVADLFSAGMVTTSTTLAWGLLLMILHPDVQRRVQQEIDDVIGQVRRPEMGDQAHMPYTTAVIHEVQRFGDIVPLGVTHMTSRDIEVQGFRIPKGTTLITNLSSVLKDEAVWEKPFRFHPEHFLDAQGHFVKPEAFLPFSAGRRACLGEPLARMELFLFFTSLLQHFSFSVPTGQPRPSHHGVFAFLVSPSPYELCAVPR

[14] = target: T5, CYP1A2 (Homo sapiens, UniProt P05177); test: Reversible inhibition of CYP1A2 in human liver microsomes at 10 uM after 20 mins in presence of NADPH by LC-MS/MS analysis; format: ADME
T5 sequence (P05177 whole entry): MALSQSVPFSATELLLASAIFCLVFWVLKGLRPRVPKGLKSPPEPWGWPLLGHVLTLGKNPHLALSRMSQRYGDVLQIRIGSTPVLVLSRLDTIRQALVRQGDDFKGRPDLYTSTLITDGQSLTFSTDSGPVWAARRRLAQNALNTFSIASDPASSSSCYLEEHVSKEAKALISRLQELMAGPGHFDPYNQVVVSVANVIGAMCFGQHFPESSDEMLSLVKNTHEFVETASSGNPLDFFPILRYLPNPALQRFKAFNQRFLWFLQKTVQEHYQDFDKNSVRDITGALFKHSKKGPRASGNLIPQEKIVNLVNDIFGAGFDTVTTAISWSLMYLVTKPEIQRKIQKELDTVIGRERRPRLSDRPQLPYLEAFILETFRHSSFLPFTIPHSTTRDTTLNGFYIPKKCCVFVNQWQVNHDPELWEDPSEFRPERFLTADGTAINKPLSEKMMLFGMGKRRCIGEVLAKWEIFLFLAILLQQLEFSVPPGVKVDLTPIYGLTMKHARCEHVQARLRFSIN

[15] = target: T1, CYP2C19; test: Time dependent irreversible inhibition of CYP2C19 in human liver microsomes at 10 uM preincubated with compound followed by NADPH addition by LC-MS/MS analysis; format: ADME; in short: as §4
[16] = target: T3, CYP3A4; test: (§12) Time dependent irreversible inhibition of CYP3A4 in human liver microsomes at 10 uM preincubated with compound followed by NADPH addition by LC-MS/MS analysis; format: ADME; conditions: liver microsomes; in short: as §4
[17] = target: T4, CYP2D6; test: (§13) Time dependent irreversible inhibition of CYP2D6 in human liver microsomes at 10 uM preincubated with compound followed by NADPH addition by LC-MS/MS analysis; format: ADME; conditions: liver microsomes; in short: as §4
[18] = target: T5, CYP1A2; test: (§14) Time dependent irreversible inhibition of CYP1A2 in human liver microsomes at 10 uM preincubated with compound followed by NADPH addition by LC-MS/MS analysis; format: ADME; conditions: liver microsomes; in short: as §4
[19] = Half life in Sprague-Dawley rat plasma at 1 mg/kg, iv by UPLC-MS/MS analysis; format: ADME, organism-based; in short: as §2
[20] = Cmax in Sprague-Dawley rat plasma at 6 mg/kg, po by UPLC-MS/MS analysis; format: ADME, organism-based; set-up: dose 6 mg/kg, route oral; in short: as §2
[21] = AUC (0 to 24 hrs) in Sprague-Dawley rat plasma at 6 mg/kg, po by UPLC-MS/MS analysis; format: ADME, organism-based; set-up: dose 6 mg/kg, time < 24 hr, route oral; in short: as §2
[22] = Oral bioavailability in Sprague-Dawley rat plasma at 6 mg/kg by UPLC-MS/MS analysis; format: ADME, organism-based; conditions: Sprague-Dawley, plasma; in short: as §2
[23] = Drug recovery in monkey liver microsomes at 1 uM measured after 30 mins by LC-MS/MS analysis
[24] = Intrinsic clearance in monkey liver microsomes assessed per mg protein at 1 uM preincubated for 5 mins followed by NADPH addition measured after 5 to 30 mins by LC-MS/MS analysis; conditions: liver microsomes; read-out: CLH
[25] = target: T6, Cytochrome P450 2C9 (Homo sapiens, UniProt P11712); test: as §3; format: ADME; conditions: microsomes, 10 µM; in short: as §4
T6 sequence (P11712 whole entry): as the sequence (P11712 whole entry) above

[26] = tested on: Liver; test: as §8; format: ADME, microsome; conditions: microsomes, 0.5 h, 1 µM
[27] = target: T7, Cytochrome P450 3A4 (Homo sapiens, UniProt P08684); test: as §12; format: ADME; conditions: microsomes, 10 µM; in short: as §4
T7 sequence (P08684 whole entry): as the sequence (P08684 whole entry) above

[28] = target: T8, Cytochrome P450 2D6 (Homo sapiens, UniProt P10635); test: as §13; format: ADME; conditions: microsomes, 10 µM; in short: as §4
T8 sequence (P10635 whole entry): as the sequence (P10635 whole entry) above

[29] = target: Cytochrome P450 1A2 (Homo sapiens, UniProt P05177); test: as §14; format: ADME; conditions: microsomes, 10 µM; in short: as §4
[30] = tested on: Liver; test: as §6; format: ADME, microsome; conditions: microsomes, 0.5 h, 1 µM; in short: as §7
[31] = target: Cytochrome P450 2C19 (Homo sapiens, UniProt P33261); test: as §1; format: ADME; conditions: microsomes, 20 min, 10 µM
Chain of Cytochrome P450 2C19 (P33261 whole entry): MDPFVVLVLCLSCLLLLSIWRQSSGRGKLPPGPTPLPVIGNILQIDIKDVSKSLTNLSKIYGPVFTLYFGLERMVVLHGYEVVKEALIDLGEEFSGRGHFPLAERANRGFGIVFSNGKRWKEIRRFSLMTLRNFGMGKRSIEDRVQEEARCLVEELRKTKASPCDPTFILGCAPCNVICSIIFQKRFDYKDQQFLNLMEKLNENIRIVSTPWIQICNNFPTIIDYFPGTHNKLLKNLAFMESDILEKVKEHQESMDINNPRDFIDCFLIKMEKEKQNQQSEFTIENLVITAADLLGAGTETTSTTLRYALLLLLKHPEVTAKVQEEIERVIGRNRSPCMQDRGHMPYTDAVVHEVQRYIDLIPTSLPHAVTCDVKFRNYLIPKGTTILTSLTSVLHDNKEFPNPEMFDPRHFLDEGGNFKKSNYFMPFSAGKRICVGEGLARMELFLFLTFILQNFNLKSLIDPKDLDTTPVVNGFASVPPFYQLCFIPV

[32] = target: T6, Cytochrome P450 2C9; test: as §9; format: ADME; conditions: microsomes, 20 min, 10 µM
[33] = target: T7, Cytochrome P450 3A4; test: as §10; format: ADME; conditions: microsomes, 20 min, 10 µM
[34] = target: T8, Cytochrome P450 2D6; test: as §11; format: ADME; conditions: microsomes, 20 min, 10 µM

T1 sequence (P33261 whole entry): as above

| inhibition at 20 min, 10 µM [1] [%] | inhibition at 10 µM [4] [%] | IC50 [5] [nM] | IC50 [6] [nM] | microsomal CLint at 1 µM [7] [µL/min/mg] | microsomal CLint at 1 µM [8] [µL/min/mg] | remaining at 0.5 h, 1 µM [9] [%] | remaining at 0.5 h, 1 µM [10] [%] | inhibition at 20 min, 10 µM [11] [%] | inhibition at 20 min, 10 µM [12] [%] | inhibition at 20 min, 10 µM [13] [%] | inhibition at 20 min, 10 µM [14] [%] | inhibition at 10 µM [15] [%] | inhibition at 10 µM [16] [%] | inhibition at 10 µM [17] [%] | inhibition at 10 µM [18] [%] | remaining at 0.5 h, 1 µM [23] [%] | microsomal CLint at 1 µM [24] [µL/min/mg] | SMILES | other results |
| --- | --- | --- | --- | --- | --- | --- | --- | --- | --- | --- | --- | --- | --- | --- | --- | --- | --- | --- | --- |
| < 50 | < 50 | 0.9 | 0.6 | 2 | 1 | 120 | 115 | < 50 | < 50 | < 50 | < 50 | < 50 | < 50 | < 50 | < 50 | 103 | 6 | CC(c1cc2cc(-c3cnn(C)c3)cnc2cc1F)n1nnc2ncc(-c3ccc(C(N)=O)c(F)c3)nc21 (stereo not given) | Vd [2]: 2 L/kg; clearance [3]: 9.33 mL/min/kg; half-life [19]: 3.2 h; Cmax [20]: 98.9 ng/mL; AUC(0-t) at 24 h [21]: 879 ng·h/mL; bioavailability [22]: 8.2% |
| < 50 |  | 0.9 | 0.7 | 3 | 10 | 120 |  | < 50 | < 50 | < 50 | < 50 |  |  |  |  | 98 | 30 | CC(c1ccc2ncc(-c3cnn(C)c3)cc2c1)n1nnc2ncc(-c3ccc(C(N)=O)c(F)c3)nc21 (stereo not given) | TDI [25]: Active; Drug recovery [26]: 128%; TDI [27]: Active; TDI [28]: Active; TDI [29]: Active |
|  |  |  | 0.5 | 12 | 22 |  | 115 |  |  |  |  |  |  |  |  | 79 | 42 | CC(c1ccc2ncc(-c3cnn(C)c3)cc2c1)n1nnc2ncc(-c3cnn(C)c3)nc21 (stereo not given) | Drug recovery [30]: 123% |
|  | < 50 | 0.2 | 1.2 | 9 | 26 | 101 | 98 |  |  |  |  | < 50 | < 50 | < 50 | < 50 | 99 | 106 | CC(c1c(F)cc2ncc(-c3cnn(C)c3)cc2c1F)n1nnc2ncc(-c3ccncc3)nc21 (stereo not given) | inhibition (INH) [31]: Active; inhibition (INH) [32]: Active; inhibition (INH) [33]: Active; inhibition (INH) [34]: Active |
